The values that follow come from publication PMC2865185 (The FEBS journal, 2009).

Numbering of substitutions follows the chain as printed. Where two headings read alike, the source gives them in different places.

Series [1] has as its target T1, EphA3(K785E) (Homo sapiens, UniProt P29320, K785E).
T1 sequence (P29320 577-947 K785E limits assumed): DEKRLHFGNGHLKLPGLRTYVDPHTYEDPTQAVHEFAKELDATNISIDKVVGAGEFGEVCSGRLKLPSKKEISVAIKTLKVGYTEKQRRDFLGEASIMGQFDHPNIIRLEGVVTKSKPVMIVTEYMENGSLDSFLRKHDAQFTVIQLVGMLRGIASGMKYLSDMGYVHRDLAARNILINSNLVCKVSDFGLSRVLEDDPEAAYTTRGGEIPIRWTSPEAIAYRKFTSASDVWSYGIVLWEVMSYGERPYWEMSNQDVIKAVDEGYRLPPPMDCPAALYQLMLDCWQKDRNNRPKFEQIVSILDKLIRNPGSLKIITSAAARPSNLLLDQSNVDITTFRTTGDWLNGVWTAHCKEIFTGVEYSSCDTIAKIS
Nature of the series: ADP-Quest kinase assay, EphA3 K785E mutant. In kind it is biochemical. The method, boiled down: (§1)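 EphA3 kinase domain, wild-type or point mutant made by site-directed mutagenesis, expressed in E. coli BL21 Gold (DE3). His-tag purified, thrombin-cleaved, gel-filtered, then autophosphorylated with 10 mM each ATP and MgCl2; free nucleotide removed by anion exchange. ADP-Quest fluorescence (ex 530/em 590 nm) at room temperature. Peptide 1–4000 µM, ATP 200 µM, enzyme 10 nM–5 µM. Duplicates, background-ADP corrected. Km/Vmax from Michaelis–Menten fit; SD from two independent experiments.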

The target of series [2] is T2, EphA3(N830A) (Homo sapiens, UniProt P29320, N830A).
T2 sequence (P29320 621-882 N830A limits assumed): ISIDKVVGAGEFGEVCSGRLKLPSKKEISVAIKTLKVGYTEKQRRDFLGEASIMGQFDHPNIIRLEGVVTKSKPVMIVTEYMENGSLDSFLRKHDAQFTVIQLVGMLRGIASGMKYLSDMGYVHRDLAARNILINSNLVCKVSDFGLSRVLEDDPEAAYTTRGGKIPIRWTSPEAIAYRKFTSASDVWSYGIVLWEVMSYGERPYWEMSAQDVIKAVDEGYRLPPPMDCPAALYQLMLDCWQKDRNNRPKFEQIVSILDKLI
The series is described as follows: ADP-Quest kinase assay, EphA3 N830A mutant. The series is classed as biochemical. The conditions noted are these: for kcat/Km / Km / kcat: 200 µM ATP, room temperature, ADP-Quest; for Km / kcat: peptide 1 to 4000 µM, ± SD from two independent experiments, in duplicate. The method in brief: as §1

Series [3] deals with T3, EphA3 kinase domain (wild-type) (Homo sapiens, UniProt P29320).
T3 sequence (P29320 621-882 limits assumed): T2 sequence (P29320 621-882 N830A limits assumed) with A210N
The series is described as follows: ADP-Quest kinase assay, wild-type EphA3 kinase domain. In kind it is biochemical. The settings on record: for kcat/Km / kcat: 200 µM ATP, room temperature, ADP-Quest; for kcat: ± SD from two independent experiments, in duplicate. The method in brief:
as §1

In series [4] the target is T4, EphA7 (Homo sapiens, UniProt Q15375).
T4 sequence (Q15375 633-894 limits assumed): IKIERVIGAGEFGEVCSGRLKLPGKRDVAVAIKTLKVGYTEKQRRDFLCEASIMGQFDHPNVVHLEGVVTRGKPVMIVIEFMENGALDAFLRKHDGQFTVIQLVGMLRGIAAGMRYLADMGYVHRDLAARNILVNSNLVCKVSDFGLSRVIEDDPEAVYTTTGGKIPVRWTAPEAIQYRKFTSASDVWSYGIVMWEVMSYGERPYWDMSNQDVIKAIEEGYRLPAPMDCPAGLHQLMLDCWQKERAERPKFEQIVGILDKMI
The series is described as follows: Isoform specificity of EPHOPT, EphA7. The conditions noted are these: in words; EphA7, non-arginine at position 782. In kind it is biochemical. The method in brief:
(§2)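 Each kinase prepared by target. EphA5, EphA7 and EphB3 were autophosphorylated with 10 mM each ATP and MgCl2, then freed of nucleotide by anion exchange. EphB2 and EphB4 were bought in active form and used unmodified. ADP-Quest fluorescence read-out (ex 530/em 590 nm) at room temperature. Peptide substrate 1–4000 µM, ATP 200 µM, enzyme 10 nM–5 µM. Duplicates, background-corrected. Kinetic constants from Michaelis–Menten fit.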

Series [5] addresses T5, EphB4 (Homo sapiens, UniProt P54760).
T5 sequence (P54760 615-899 limits assumed): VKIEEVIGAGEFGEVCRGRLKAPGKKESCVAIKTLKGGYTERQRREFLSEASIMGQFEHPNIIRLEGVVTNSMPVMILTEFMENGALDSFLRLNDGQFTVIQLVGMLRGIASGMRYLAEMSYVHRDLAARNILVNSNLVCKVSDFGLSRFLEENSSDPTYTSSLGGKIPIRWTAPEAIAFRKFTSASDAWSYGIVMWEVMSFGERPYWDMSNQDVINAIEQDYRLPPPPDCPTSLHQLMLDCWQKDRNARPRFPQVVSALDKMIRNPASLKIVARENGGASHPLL
Nature of the series: Isoform specificity of EPHOPT, EphB4. The conditions noted are these: in words; EphB4, non-arginine at position 782. The series is classed as biochemical. The method, boiled down: as §2

Series [6] addresses T6, EphB2 (Homo sapiens, UniProt P29323).
T6 sequence (P29323 621-884 limits assumed): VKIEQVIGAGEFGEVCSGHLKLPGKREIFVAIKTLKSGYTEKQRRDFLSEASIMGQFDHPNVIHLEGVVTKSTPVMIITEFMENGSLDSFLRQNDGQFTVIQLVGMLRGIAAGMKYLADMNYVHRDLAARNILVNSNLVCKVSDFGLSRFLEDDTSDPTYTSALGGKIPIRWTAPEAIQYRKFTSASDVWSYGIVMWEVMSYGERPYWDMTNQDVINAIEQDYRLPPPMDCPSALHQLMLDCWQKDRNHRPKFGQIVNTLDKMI
Nature of the series: Isoform specificity of EPHOPT, EphB2. In kind it is biochemical. The conditions noted are these: in words; EphB2, non-arginine at position 782. The method, boiled down:
as §2

A short description of series [7]: Aqueous solubility of peptide. The settings on record: aqueous buffer. The series is classed as physicochemical.
Series [8] concerns EphA5, EphA7, EphB3, EphB4, EphB2 (relative to EphA3). Nature of the series: Isoform specificity of EPHOPT, other EPH kinase domains. The series is classed as biochemical. The method, boiled down: as §2
The target of series [9] is T7, EphB3 (Homo sapiens, UniProt P54753).
T7 sequence (P54753 633-896 limits assumed): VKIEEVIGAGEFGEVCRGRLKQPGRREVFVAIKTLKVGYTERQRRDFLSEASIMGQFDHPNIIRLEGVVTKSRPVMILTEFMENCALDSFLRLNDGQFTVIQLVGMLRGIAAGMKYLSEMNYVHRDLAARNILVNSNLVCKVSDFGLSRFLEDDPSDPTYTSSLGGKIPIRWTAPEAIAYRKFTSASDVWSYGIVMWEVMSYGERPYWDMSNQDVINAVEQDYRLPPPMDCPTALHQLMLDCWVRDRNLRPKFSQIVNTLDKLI
The series is described as follows: Isoform specificity of EPHOPT, EphB3. The conditions noted are these: in words. In kind it is biochemical. The method, boiled down: as §2

The test system of series [10] is EphA3 kinase domain. The conditions noted are these: juxtamembrane peptide, ref [20], cited from earlier work.
Where [11] appears, read: EphA3(K785E), 200 µM ATP, room temperature, ADP-Quest, ± SD from two independent experiments, in duplicate.
Setting [12] is: EphA3 K785E mutant, 200 µM ATP, room temperature, ADP-Quest.
The mark [13] stands for this setting: EphA3 K785E mutant, peptide 1 to 4000 µM, 200 µM ATP, room temperature, ADP-Quest, ± SD from two independent experiments, in duplicate.
Setting [14] is: EphA3(N830A) relative to wild-type.
The mark [15] stands for this setting: relative to juxtamembrane peptide.

For orientation: Km means the substrate concentration at which the rate is half of its maximum. As for KQWDNYEFIW [OPTYF], the kcat/Km in series [1] (EphA3(K785E), 200 µM ATP, room temperature, ADP-Quest) was 0.155 µM/min; in series [1] (setting [12]), 2580 M⁻¹ s⁻¹; in series [2] (EphA3 N830A mutant) it was 3280 M⁻¹ s⁻¹; in series [3], 233880 M⁻¹ s⁻¹. The kcat in series [1] (setting [11]) worked out at 0.383 ± 0.13 s⁻¹; in [1] (setting [13]) it was 0.383 ± 0.13 s⁻¹; in series [2] (EphA3 N830A mutant), 0.5 ± 0.0233 s⁻¹; in [3] it was 421 ± 30 min⁻¹; in series [3] (peptide 1 to 4000 µM), 421 ± 30 min⁻¹. In addition, the “weaker affinity (relative to EPHOPT)” value in series [2] (EphA3(N830A), OPTYF versus EPHOPT) is 5 -fold. Besides, the Km in [2] (EphA3 N830A mutant) came to 152 ± 35 µM. For the same substance, the “relative change in Km” value in series [3] (relative to EPHOPT) is listed as ~ 2 -fold. Also, the “relative change in kcat” value in [3] (relative to EPHOPT) was ~ 2 -fold.

Usually solubility stands for the concentration that dissolves in the medium under given conditions. Low values mean little dissolved substance, high ones much dissolved substance. On to KQWDNYEpYIW [EPHOPT], for which the “catalytic efficiency (EphA7)” value in series [4] was “lower catalytic efficiencies”. In addition, the “decrease in catalytic efficiency” value in [1] (EphA3(K785E) relative to wild-type) is 260 -fold; in series [2] (setting [14]) it was “more than one order of magnitude decrease”. Further, the “negative effect on Km” value in series [1] (EphA3(K785E) relative to wild-type enzyme) is listed as “about an order of magnitude”. The kcat in series [1] (setting [11]) was 0.567 ± 0.012 s⁻¹; in [1] (setting [13]) it was 0.567 ± 0.012 s⁻¹; in series [2] (EphA3 N830A mutant) it was 0.55 ± 0.0233 s⁻¹; in series [3], 850 ± 44 per minute; in series [3] (peptide 1 to 4000 µM), 850 ± 44 min⁻¹. In addition, the kcat/Km in series [1] (setting [12]) came to 3020 M⁻¹ s⁻¹; in series [2] (EphA3(N830A)) it was 0.835 µM/min; in series [2] (EphA3 N830A mutant), 13900 M⁻¹ s⁻¹; in series [3] it was 787030 M⁻¹ s⁻¹. In addition, the Michaelis-Menten constant (Km) was 188 ± 64 µM in series [1] (setting [13]) and 39.5 ± 0.7 µM in series [2] (EphA3 N830A mutant). In [2] (setting [14]), the “decrease in kcat/Km” value was 56 -fold. In addition, the “catalytic efficiency (EphB4)” value in series [5] was “lower catalytic efficiencies”. In addition, the “catalytic efficiency (EphB2)” value in [6] is reported as “lower catalytic efficiencies”. Also, the solubility in series [7] was at least 100000 µM. Moreover, the “drop in Km” value in series [3] (setting [15]) was “almost two orders of magnitude”. In series [3] (setting [15]), the “increase in catalytic efficiency” value was “over 200 -fold”. Besides, in series [3] (setting [15]), the increase in kcat is reported as 4 -fold. The “rank order of catalytic efficiency across isoforms” value in [8] (EphA3 and five other EPH kinases, Supplemental Table S2) was “EphA3>EphA5≅EphB3>>EphA7≅EphB4>>EphB2”. For the same substance, the “selectivity for EphA3 over other EPH kinases” value in series [8] (in words) is recorded as “mildly to strongly selective for EphA3”. In series [9], the “catalytic efficiency of EphB3 relative to EphA5” value is on record as “nearly as efficient as EphA5”. Moreover, the “substrate affinity at EphB3 relative to EphA3” value in [9] is on record as “nearly identical substrate affinity as EphA3”.

On to “D^598PHTYEDPTQ^606 [juxtamembrane EphA3 peptide]”, for which, in series [10] (EphA3 kinase domain), the Km is 1000 ± 20 µM, the catalytic efficiency is 200 min⁻¹ mM⁻¹ and the kcat is 199 ± 9 min⁻¹. Also, the kcat in [10] (quoted for comparison with EPHOPT) is on record as 199 per minute.

On to KQWDNYEKIW [OPTYK], for which, in series [3], the kcat/Km worked out at 34270 M⁻¹ s⁻¹. Further, in [3] (peptide 1 to 4000 µM), the kcat was 220 ± 27 min⁻¹.
